Data published in ChEMBL document CHEMBL4431329, “Peripherally Selective Cannabinoid 1 Receptor (CB1R) Agonists for the Treatment of Neuropathic Pain” (J Med Chem, 2016).
Activity calls are given as the source filed them.

Key:
[1] = target: T1, Cannabinoid receptor 1 (Homo sapiens, UniProt P21554); assay: Displacement of [3H]-CP55940 from human CB1 receptor
In short: (§1)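 Radioligand displacement used [3H]-CP55940 as tracer in heterologous competition binding. Unlabeled reference ligands defined nonspecific binding. Ki was calculated by Cheng–Prusoff.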

[2] = Metabolic stability in Sprague-Dawley rat plasma assessed as compound remaining at 10 uM measured at 1 hr by LC/MS analysis; type: ADME, cell-free
In short: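 Compound (10 μM final, from 1 mM ethanol stock) was incubated in male Sprague–Dawley rat plasma at 37 °C. Aliquots taken at 0, 30 and 60 min were extracted with 3 volumes methanol and centrifuged. Supernatants were analysed by LC/MS.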

[3] = Metabolic stability in Sprague-Dawley rat liver S9 fraction assessed as compound remaining at 10 uM measured at 1 hr by LC/MS analysis; type: ADME, subcellular; conditions: s9, 1 h
In short: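 Compound (10 μM final, from 1 mM ethanol stock) was incubated at 37 °C in male Sprague–Dawley rat liver S9 (1 mg protein/mL). The mix held an NADPH-regenerating system (1 mM NADP, 5 mM glucose 6-phosphate, 1 U/mL G6PDH) in 50 mM KPO4 pH 7.4 with 3 mM MgCl2, preincubated 5 min. Samples at 0–120 min were methanol-extracted and analysed by LC/MS.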

[4] = target: T2, Cannabinoid receptor 2 (Homo sapiens, UniProt P34972); assay: Agonist activity at human CB2R expressed in CHO cells by Ca2+ flux assay; type: functional, cell-based
T2 sequence (P34972 whole entry): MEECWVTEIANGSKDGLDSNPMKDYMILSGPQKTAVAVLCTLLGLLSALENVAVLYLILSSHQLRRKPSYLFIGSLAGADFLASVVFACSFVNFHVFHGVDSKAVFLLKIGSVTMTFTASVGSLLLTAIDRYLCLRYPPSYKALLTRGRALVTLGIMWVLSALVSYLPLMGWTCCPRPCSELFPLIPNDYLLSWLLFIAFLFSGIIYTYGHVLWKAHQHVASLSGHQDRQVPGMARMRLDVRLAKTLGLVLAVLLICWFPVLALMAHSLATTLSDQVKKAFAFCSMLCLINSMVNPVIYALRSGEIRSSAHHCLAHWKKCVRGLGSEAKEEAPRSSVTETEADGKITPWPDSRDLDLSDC
In short: (§2)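 CHO cells stably co-expressing human CB1 or CB2 with Gαq16 were seeded at 40000/well and grown 24 h at 37 °C. They were loaded 1 h at 37 °C with Fluo-4 AM (2 μM final) in HBSS/20 mM HEPES/1% BSA/probenecid. Agonist was added after ~17 s baseline, and fluorescence (ex 488/em 525) was read each 1 s for 60 s. Runs were done 3–6 times; mean ± SEM.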

[5] = Toxicity in naive Sprague-Dawley rat assessed as immobility at 0.1 to 10 mg/kg administered through oral gavage after 2 to 48 hrs by catalepsy ring test; type: organism-based; conditions: in vivo
In short: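 In the ring immobility test, forepaws were placed on a 12 cm horizontal ring with hindpaws just touching the bench. Time to move off was recorded, 100 s cutoff. Testing was pre-dose and 2, 6, 24 and 48 h after ip or oral gavage dosing. Values are peak effect minus vehicle; n = 6–8; blinded.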

[6] = system: Rattus norvegicus; assay: Analgesic activity in naive Sprague-Dawley rat assessed as tail flick latency at 0.1 to 10 mg/kg administered through oral gavage up to 48 hrs by tail-flick assay; type: functional, organism-based
In short: (§3)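 Naïve male Sprague–Dawley rats were dosed ip (DMSO/Cremophor EL/saline) or by gavage (DMSO in 20% condensed milk). Radiant heat was aimed 3 cm from the tail tip and latency timed by photocell. Baseline was set to ~5–7 s with a 25 s cutoff. Testing ran 1 h pre-dose and up to 48 h after. Peak effect was taken minus vehicle; n = 6–8; blinded.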

[7] = system: Rattus norvegicus; assay: Antiallodynic activity in SNE-induced mechanical allodynia naive Sprague-Dawley rat model assessed as reversible […] in hindpaw ipsilateral withdrawal threshold at 0.3 mg/kg, ip preincubated for 3 hrs followed by SNE addition; type: functional, organism-based
In short: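 Male Sprague–Dawley rats received unilateral sciatic nerve entrapment. Testing began 8 days post-surgery at 3-day intervals, dosed ip in DMSO/Cremophor EL/saline. Hindpaw withdrawal threshold (g) was read with a digital von Frey meter, 4 readings per paw at 30 s spacing, averaged. Reads were taken 1 h before and 3, 6, 24 and 48 h after dosing; n = 8; blinded; one-way RM ANOVA.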

[8] = system: Rattus norvegicus; assay: Analgesic activity in naive Sprague-Dawley rat assessed as increase in tail flick latency at 0.3 mg/kg, ip up to 48 hrs by tail-flick assay; type: functional, organism-based; in short: as §3
[9] = Toxicity in naive Sprague-Dawley rat assessed as hypothermia at 0.1 to 10 mg/kg administered through oral gavage after 2 to 48 hrs by core temperature test; type: organism-based; conditions: in vivo
In short: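 Naïve rats were acclimated to a restrainer (two 5-min sessions 20 min apart). Core temperature was taken before and 2, 6, 24 and 48 h after ip (DMSO/Cremophor EL/saline) or oral gavage (DMSO in 20% condensed milk) dosing. Dose-response points are mean peak effect minus vehicle; n = 6–8 rats; blinded.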

[10] = target: T1, Cannabinoid receptor 1; assay: Agonist activity at human CB1R expressed in CHO cells by Ca2+ flux assay; type: functional, cell-based; in short: as §2
[11] = Toxicity in naive Sprague-Dawley rat assessed as motor incoordination at 0.1 to 10 mg/kg administered through oral gavage after 2 to 48 hrs by rotarod test; type: organism-based; conditions: in vivo
In short: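 Rats were trained 72 h earlier (3 sessions, 24 h apart) to stay ≥180 s on an accelerating rotarod (4–40 rev over 5 min). Time on rod was recorded to a 3 min cutoff, 1 h pre-dose and 2, 6, 24 and 48 h after ip or oral gavage dosing. Values are peak effect minus vehicle; n = 6–8; blinded.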

[12] = target: T2, Cannabinoid receptor 2; assay: Displacement of [3H]-CP55940 from human CB2 receptor; in short: as §1

T1 sequence (P21554 whole entry): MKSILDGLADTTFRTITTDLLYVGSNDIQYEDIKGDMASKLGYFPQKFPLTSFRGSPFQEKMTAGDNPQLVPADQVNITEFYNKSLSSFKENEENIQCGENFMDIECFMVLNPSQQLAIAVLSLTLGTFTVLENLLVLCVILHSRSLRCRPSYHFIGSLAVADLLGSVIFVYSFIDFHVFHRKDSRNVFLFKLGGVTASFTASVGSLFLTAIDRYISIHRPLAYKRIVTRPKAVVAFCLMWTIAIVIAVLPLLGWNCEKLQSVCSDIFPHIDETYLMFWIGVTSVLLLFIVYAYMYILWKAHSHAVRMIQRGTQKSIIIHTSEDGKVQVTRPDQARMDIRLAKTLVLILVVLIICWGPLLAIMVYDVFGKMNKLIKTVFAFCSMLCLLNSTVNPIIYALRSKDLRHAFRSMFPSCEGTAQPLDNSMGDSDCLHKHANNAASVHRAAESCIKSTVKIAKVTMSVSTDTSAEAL

| Compound | Ki [1] [µM] | Stability [2] [%] | Stability [3] [%] | other results |
| --- | --- | --- | --- | --- |
| CCCCCCC1=C/C(=C\c2ccccc2)c2ccccc21 | 4.41 | – | – | – |
| CCCCCn1cc(C(=O)c2cccc3ccccc23)c2cc(F)ccc21 | – | 99 | 13 | – |
| COc1ccc(/C=C2\C=C(CCN3CCOCC3)c3ccccc32)c2ccccc12 | – | 100 | 43 | EC50 [4]: 0.194 µM; Emax [4]: 52%; Activity [5]: Non-Toxic; Activity [6]: Active; Activity [7]: Active; Activity [8]: Active; Activity [9]: Non-Toxic; EC50 [10]: 0.196 µM; Emax [10]: 114%; Activity [11]: Non-Toxic; Ki [12]: 0.00407 µM |
| CCCCCn1cc(C(=O)c2cccc3ccccc23)c2c(F)cccc21 | – | 69 | 5 | – |
| CCCCCCC1=C/C(=C\c2cccc3ccccc23)c2ccccc21 | 0.436 | – | – | – |
| CCCCCn1cc(C(=O)c2cccc3ccccc23)c2ccc(F)cc21 | – | 80 | 30 | – |
| O=C(O)CCCCn1cc(C(=O)c2cccc3ccccc23)c2ccccc21 | > 10 | – | – | – |
| C[N+]1(CCn2cc(C(=O)c3cccc4ccccc34)c3ccccc32)CCOCC1 | > 10 | – | – | – |
| CCCCCn1cc(C(=O)c2ccc(C(=O)O)c3ccccc23)c2ccccc21 | > 10 | – | – | – |
